Screening results from PubChem.
sdo1 growth = compounds rescuing growth of sdo1-depleted yeast, bone marrow failure model | AID 817 | actives 0.21% (n = 140,000) | S. cerevisiae sdo1-depleted JHY4D growth rescue, OD600 30 h; active compounds read high; pdr5 snq2 efflux-pump mutant strain | z-score at 10 µM;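 active means z-score above 3 at both the 24 hr and the 30 hr optical density reads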;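 further: z-score against mean and SD of all compound wells on the same plate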
Yeast growth inh = reduces growth of yeast BB579 in restrictive medium; S. cerevisiae BB579 growth, OD615, 48 h; inhibition, % at 10 µM; actives 0.51% (n = 140,000);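 active means inhibition above a set limit, 3 SD over the mean compound inhibition, cut at about 44% in these data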
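System: DeaD yeast strain BB579; buffer or medium: CSMM-D dextrose restrictive medium; technique: OD at 615 nm; schedule: 4 h cell preincubation, 48 h compound exposure, 30 °C humidified; doses: single 10 µM dose; controls: amphotericin B 10 µg/mL, positive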
Yeast lifespan up = extends the lifespan of yeast. S. cerevisiae growth with nicotinamide, OD615; deaD strain in restrictive glucose medium. inhibition of the nicotinamide effect, % at 10 µM. actives 0.68% (n = 130,000);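 active means inhibition above a set limit, placed 3 SD over the median of all compounds, cut at about 26% in these data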;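 further: 0% = nicotinamide-treated wells and 100% = cells grown without nicotinamide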
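Assay system: DeaD-strain S. cerevisiae. Medium: CSMM-D glucose medium, restrictive. Reagent: nicotinamide, 1.5 mM, co-present with compound. Compound: 10 µM single point, 0.25% DMSO. Schedule: culture preincubation 4 h, compound exposure 48 h, both 30 °C. Detection: absorbance at 615 nm.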
Measles CPE = protection of cells from measles virus | protection (pct of control), % at 4 µM | Measles virus-infected cells, CPE protection, absorbance | AID 841 | actives 1.5% (n = 140,000); in the data active means protection mostly above about 24%, no sharp cut-off; inactive means mostly below about 26%
RAM network inh = yeast RAM network inhibition; actives 1.8% (n = 190,000); AID 868; S. cerevisiae dse1pr::URA3 reporter, 5-FOA growth OD615, 2 d; analog-sensitive cbk1-as2 kinase mutant strain; inhibition, % at 50 µM;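 active means inhibition above a set limit, 3 SD over mean compound inhibition, cut at about 8.4% in these data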;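 further: 0% = DMSO-only wells with no growth and 100% = 10 µM 1-NA-PP1 full growth; inhibition rescues growth on 5-FOA so higher OD means more RAM inhibition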
* = called active by the depositor. Rows were chosen to be rich in hits. Some 3.8% of all compounds tested hit in one or more screens of this group.

`Cc1c(NC(=S)N/N=C\c2ccccc2O)c(=O)n(-c2ccccc2)n1C` gave sdo1 growth 0.1, Yeast growth inh -42, Yeast lifespan up -1, Measles CPE 55* and RAM network inh 2.
`O=C(OCn1ncc(Cl)c(Cl)c1=O)c1cccc(C(F)(F)F)c1` gave sdo1 growth -2.7, Yeast growth inh 62*, Yeast lifespan up -13, Measles CPE 4 and RAM network inh 3.
Screening C[C@]12CC[C@@H]3c4ccc(O)cc4CC[C@H]3[C@@H]1CC[C@@H]2OC(=O)CCC(=O)O returned sdo1 growth -0.89, Yeast growth inh -61, Yeast lifespan up 57*, Measles CPE 51 and RAM network inh 2.
For Cc1ccc(NC(=O)C2CCCN(S(=O)(=O)c3cnc[nH]3)C2)c(Br)c1 (centres undefined) the results were sdo1 growth 0.78, Yeast growth inh -50, Yeast lifespan up -12, Measles CPE 29* and RAM network inh 4.
`O=S1(=O)C=C(SCc2cccc(Cl)c2)Nc2ccccc21` gave sdo1 growth 0.28, Yeast growth inh -11, Yeast lifespan up -20, Measles CPE 9 and RAM network inh 2.
COc1ccc(/C=C(\CC(=O)O)c2nc3ccccc3o2)cc1 was read as RAM network inh 9.6*.
Screening CC(OC(=O)CCCN1C(=O)c2ccccc2C1=O)C(=O)Nc1ncc(Cl)cc1Cl (centres undefined) returned sdo1 growth -0.57, Yeast growth inh -13, Yeast lifespan up 30*, Measles CPE 9 and RAM network inh 2.
For Cc1nn(-c2ccccc2)c(N2CCCC2)c1/C=N/Nc1ccc(S(=O)(=O)Nc2ccccc2)cc1[N+](=O)[O-] the results were sdo1 growth 0.64, Yeast growth inh -8, Yeast lifespan up 4, Measles CPE 5 and RAM network inh 9.0*.
C=CCn1c(SCC(=O)Nc2cc(OC)c(NC(=O)c3ccco3)cc2OC)nnc1-c1ccncc1 was read as sdo1 growth 0.55, Yeast growth inh -4, Measles CPE 7 and RAM network inh 8.6*.
For O=C(NNC1=NCCC1)c1cccc(Br)c1 the results were sdo1 growth 0.84, Yeast growth inh -21, Yeast lifespan up -3, Measles CPE 26 and RAM network inh 0.
For C=CCN1C(=O)N/C(=C/c2ccc(C)o2)C1=O the results were sdo1 growth 0.78, Yeast growth inh -36, Yeast lifespan up -4, Measles CPE 21 and RAM network inh 3.
`CCn1ncc(Br)c1C(=O)N(C)C12CC3CC(CC(C3)C1)C2` gave sdo1 growth -1, Yeast growth inh -20, Yeast lifespan up 22, Measles CPE 6 and RAM network inh 1.
COc1ccc(N/C(=C(/C(Cl)=C(Cl)Cl)[N+](=O)[O-])n2nnc3ccccc32)cc1OC was read as sdo1 growth 0.23, Yeast growth inh -11, Yeast lifespan up -15, Measles CPE 52* and RAM network inh 1.
N[C@@H](Cc1ccc(O)c(I)c1)C(=O)O was read as sdo1 growth 0.31, Yeast growth inh -18, Yeast lifespan up 1, Measles CPE 14 and RAM network inh 2.
Screening COc1cccc(/C=N/NC(=O)c2ccc(COc3ccc(Cl)cc3Cl)o2)c1 returned sdo1 growth -0.49, Yeast growth inh -8, Yeast lifespan up -14, Measles CPE 52* and RAM network inh 1.
Cc1cc(C)nc(NS(=O)(=O)c2ccc(NC(=O)c3cccs3)cc2)n1 was read as sdo1 growth -0.19, Yeast growth inh -34, Yeast lifespan up -17, Measles CPE 12 and RAM network inh 2.
COc1ccc(C(=O)CSc2ccccc2C(=O)O)cc1 was read as RAM network inh 1.
For Cc1ccc(C(=O)Nc2cc3c(oc2=O)CCCC3=O)cc1 the results were sdo1 growth -0.32, Yeast growth inh -29, Yeast lifespan up -8, Measles CPE 2 and RAM network inh -1.
`COc1ccc(C(=O)Nc2ccc(NC(=O)c3cccs3)cc2)cc1[N+](=O)[O-]` gave sdo1 growth -0.87, Yeast growth inh -39, Yeast lifespan up 2, Measles CPE 12 and RAM network inh 2.
For Cc1cccc(-c2nsc(SCC(=O)c3ccc(Cl)cc3)n2)c1 the results were sdo1 growth -0.08, Yeast growth inh -6, Yeast lifespan up 0, Measles CPE 14 and RAM network inh 3.
`Cc1ccc(-c2nc3cc(N)ccc3o2)cc1` gave sdo1 growth -0.31, Yeast growth inh -23, Yeast lifespan up -21, Measles CPE 7 and RAM network inh 0.
`O=C(NCC(c1cccs1)N1CCOCC1)c1ccccc1NS(=O)(=O)c1cccc([N+](=O)[O-])c1` (centres undefined) gave sdo1 growth 0.1, Yeast growth inh 5, Yeast lifespan up 3, Measles CPE 32* and RAM network inh 0.
O=C(OCC(=O)C12CC3CC(CC(C3)C1)C2)c1cccnc1Cl was read as sdo1 growth -0.63, Yeast growth inh -36, Yeast lifespan up 7, Measles CPE 6 and RAM network inh 0.
`O=C(O)Cc1ccc(C(=O)c2ccc(Cl)cc2Cl)s1` gave RAM network inh -1.
`CCCCCCNC(=O)C(C#N)c1nc2ccccc2nc1N1CCCC1` (centres undefined) gave sdo1 growth 1, Yeast growth inh -4, Yeast lifespan up -4, Measles CPE 4 and RAM network inh 5.
COc1ccc(C2=NOC(C(=O)NCc3ccccc3)C2)cc1 (centres undefined) was read as sdo1 growth -0.46, Yeast growth inh -32, Yeast lifespan up -21, Measles CPE 3 and RAM network inh 3.
Screening OCCc1ccc(-c2ccc(Cl)cc2)o1 returned sdo1 growth 1.9, Yeast growth inh -56, Yeast lifespan up -34, Measles CPE 37* and RAM network inh 0.
Screening CCCCOC(=O)n1c(=S)oc2cc(Cl)ccc21 returned sdo1 growth -0.81, Yeast growth inh 98*, Yeast lifespan up -23, Measles CPE 6 and RAM network inh -1.
Screening CCOC(=O)C1Cc2c([nH]c3ccccc23)CN1 (centres undefined) returned sdo1 growth 1.4, Yeast growth inh -35, Yeast lifespan up -16, Measles CPE 42* and RAM network inh 0.
COCCCn1c(Cc2ccccc2)nnc1SCC(=O)N1CCCCC1 was read as sdo1 growth 0.59, Yeast growth inh 4, Yeast lifespan up -9, Measles CPE 10 and RAM network inh -1.
Screening O=C(CCCNC(=O)/C(=C/c1ccc(F)cc1)NC(=O)c1ccccc1)OCc1ccccc1 returned sdo1 growth -0.52, Yeast growth inh -15, Yeast lifespan up -2, Measles CPE 9 and RAM network inh 5.
`COc1ccc(-c2cn3cccnc3n2)cc1F` gave sdo1 growth -0.03, Yeast growth inh -13, Yeast lifespan up -9, Measles CPE 29* and RAM network inh 6.
